TRPN1 ag = zebrafish TRPN1 (NompC) channel agonism; HEK293 zebrafish TRPN1-YFP, Fluo-8 calcium fluorescence; 100% = response to 87 µM carbachol; activation, % at 3 µM; 220,000 tested, 0.18% active; AID 1424;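 active = activation above its plate's cutoff, the mean activation of test wells on that plate plus 3 SD, cut at about 19% in these data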
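Assay system: Zebrafish TRPN1-YFP in HEK293 cells | Incubation: Dye loading 1 h at 37 °C, then 30 min room temperature | Measured by: Kinetic Fluo-8 fluorescence, ex 470-495, em 515-575 nm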
TAAR1 agonist = human TAAR1 agonism | Q96RJ0 | 360,000 tested, 0.99% active | CHO RD-HGA16 TAAR1, Fluo-8 calcium fluorescence; vehicle wells 0%, saturating PEA agonist 100% | AID 624467 | activation, % at 3 µM;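 active = activation above the mean activation of all test compounds in the run plus 3 SD, cut at about 38% in these data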
Target sequence (Q96RJ0 whole entry, looked up): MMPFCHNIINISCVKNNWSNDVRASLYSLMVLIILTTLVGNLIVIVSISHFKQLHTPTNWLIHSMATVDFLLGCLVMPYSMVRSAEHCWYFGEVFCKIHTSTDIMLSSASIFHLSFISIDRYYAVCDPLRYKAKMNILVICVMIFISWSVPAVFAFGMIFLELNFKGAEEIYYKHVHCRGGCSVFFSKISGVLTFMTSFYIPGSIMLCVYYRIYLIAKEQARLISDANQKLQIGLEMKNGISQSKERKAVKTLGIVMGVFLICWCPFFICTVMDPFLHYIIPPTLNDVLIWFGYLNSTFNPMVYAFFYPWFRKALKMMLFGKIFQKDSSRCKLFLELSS
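Test system: RD-HGA16 (CHO) cells co-expressing Gα16 and hTAAR1; dosing: one-point dosing at 3 µM (nominal); timing: 17-24 h seeding, 75 min 37 °C dye, 30 min RT; signal: kinetic Fluo-8 calcium fluorescence; read-out basis: % activation relative to PEA EC100 response; controls: DMSO and PEA EC100; replicates: n 1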
TAAR1 antag = human TAAR1 antagonism | Q96RJ0 | CHO RD-HGA16 TAAR1, Fluo-8 calcium fluorescence, antagonist | inhibition, % at 3 µM | 360,000 tested, 1.5% active | AID 624466;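 active = inhibition above a per-plate cutoff, the mean inhibition of test compounds on that plate plus 3 SD, cut at about 49% in these data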
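Test system – hTAAR1-expressing CHO RD-HGA16 cells, Gα16-coupled · Also added – β-PEA at EC80 concentration, post-compound challenge · Compound – 3 µM, single point · Incubation – dye loading 75 min at 37 °C, then 30 min room temperature · Measured by – Fluo-8 intracellular calcium dye fluorescence, real-time kinetic reads · Benchmarks – vehicle and agonist controls · Replicates – singlicate, one well per test compound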
TRPML3 agonist = agonists of human TRPML3 channel; HEK293 TRPML3-YFP, Fluo-8 calcium fluorescence; 100% = the carbachol control signal; activation, % at 3 µM; 220,000 tested, 0.29% active;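 active = activation above its plate's cutoff, the mean activation of the plate's test wells plus 3 SD, cut at about 12% in these data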
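Test system: TRPML3-YFP stable HEK293 cells. Doses: single point at 3 µM. Incubation: dye loading 1 h 37 °C then 30 min ambient, 125 s read. Signal: Fluo-8 calcium dye fluorescence, ex 470-495, em 515-575 nm. Measure: percent activation from peak-to-basal fluorescence ratio, scaled between DMSO and carbachol.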
GPR7 antagonist = blocks human GPR7 receptor signaling. P48145. 290,000 tested, 1.1% active. inhibition, % at 4.4 µM. GPR7-expressing cells, fluorescence antagonist assay; in the data active = inhibition above about 16%, passing the limit was not always enough;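 note: cells stimulated with the agonist NPW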
Target sequence (P48145 whole entry, looked up): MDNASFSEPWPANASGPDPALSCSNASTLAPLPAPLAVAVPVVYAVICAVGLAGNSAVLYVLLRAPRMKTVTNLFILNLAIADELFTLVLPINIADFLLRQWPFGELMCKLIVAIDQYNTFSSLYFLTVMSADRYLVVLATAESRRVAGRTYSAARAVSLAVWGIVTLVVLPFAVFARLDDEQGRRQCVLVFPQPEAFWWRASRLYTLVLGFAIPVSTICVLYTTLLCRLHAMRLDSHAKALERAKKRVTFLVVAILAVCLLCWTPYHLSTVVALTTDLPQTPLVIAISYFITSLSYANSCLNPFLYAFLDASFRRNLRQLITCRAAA
LANA-H2A inh = blocks KSHV LANA binding to histone H2A/H2B; cell-free LANA-H2A/H2B peptide, fluorescence polarization; inhibition, % (test concentration not listed); 320,000 tested, 0.6% active; in the data active = inhibition mostly above about 10%, no sharp cut-off; inactive = mostly below about 6.7%
GPR7 antag conf = human GPR7 antagonism, confirmation assay; AID 1952; GPR7-expressing cells, calcium fluorescence antagonist mode; 2,400 tested, 52% active; shares compounds with GPR7 antagonist; inhibition, % at 4.4 µM; in the data active = inhibition above about 24%;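 note: stimulated with the GPR7 agonist NPW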
MCHR1 antag = counter-screen for GPR7 antagonists: antagonists of human MCHR1; AID 2148; MCHR1-expressing cells, fluorescence antagonist assay; inhibition, % at 4.4 µM; shares compounds with GPR7 antagonist; 2,400 tested, 62% active; in the data active = inhibition above about 22%
Numbers stand for hits. Hits are enriched below; roughly 3.4% of the tested compounds scored in any of these assays.

`O=C(O)CC(NC(=O)C1c2ccccc2Oc2ccccc21)c1ccc(Cl)cc1` (stereo not given) gave TRPN1 ag inactive, TAAR1 agonist inactive, TAAR1 antag inactive, TRPML3 agonist inactive, GPR7 antagonist 35, LANA-H2A inh inactive, GPR7 antag conf inactive and MCHR1 antag inactive.
Screening CCOC(=O)/C(=C\C=C1/Sc2ccccc2N1CC)C(C)=O returned TRPN1 ag 30, TAAR1 agonist inactive, TAAR1 antag inactive, TRPML3 agonist 20, GPR7 antagonist 28, GPR7 antag conf inactive and MCHR1 antag 36.
Screening O=C(CCc1nc2ccccc2s1)OCc1ccccc1 returned TRPN1 ag inactive, TAAR1 agonist inactive, TAAR1 antag inactive, TRPML3 agonist inactive, GPR7 antagonist inactive and LANA-H2A inh inactive.
`CCC(CO)Nc1ccn2nc(-c3cccs3)cc2n1` (stereo not given) gave TAAR1 agonist inactive and TAAR1 antag inactive.
`Cc1cc(C)c(CC(=O)c2ccccc2)c(C)c1` gave TAAR1 agonist inactive and TAAR1 antag inactive.
Screening Cc1ccc(Oc2ccccc2NC(=O)CN2C(=O)NC3(CCCC3)C2=O)cc1 returned TAAR1 agonist inactive, TAAR1 antag inactive, GPR7 antagonist 29, LANA-H2A inh inactive, GPR7 antag conf inactive and MCHR1 antag inactive.
`CN(CC(=O)Nc1cccc(S(=O)(=O)N(C)C)c1)Cc1ccccc1` gave TAAR1 agonist inactive, TAAR1 antag inactive, GPR7 antagonist inactive and LANA-H2A inh inactive.
COc1cccc(C(=O)Oc2cc3c4c(c2)C(C)=CC(C)(C)N4C(=O)C3=O)c1 was read as TRPN1 ag inactive, TAAR1 agonist inactive, TAAR1 antag inactive, TRPML3 agonist inactive, GPR7 antagonist inactive and LANA-H2A inh inactive.
NS(=O)(=O)c1ccc(CCNCc2cc(Br)ccc2OCc2ccccc2F)cc1 was read as TRPN1 ag inactive, TAAR1 agonist inactive, TAAR1 antag inactive, TRPML3 agonist inactive, GPR7 antagonist 38, LANA-H2A inh inactive, GPR7 antag conf 53 and MCHR1 antag 76.
CCOC(=O)c1c(NC(C)=O)sc2c(OCC(O)CNC(C)(C)C)c(Br)ccc12 (stereo not given) was read as TRPN1 ag inactive, TAAR1 agonist inactive, TAAR1 antag inactive, TRPML3 agonist inactive, GPR7 antagonist inactive and LANA-H2A inh inactive.
For CN(C)CCCN(C(=O)c1cc(-c2cccs2)nc2ccccc12)c1nc2ccc(F)cc2s1 the results were TAAR1 agonist inactive, TAAR1 antag inactive, GPR7 antagonist 30, LANA-H2A inh inactive, GPR7 antag conf 58 and MCHR1 antag 58.
Screening Cc1cccc2cc(CNCC3CCCO3)c(Cl)nc12 (stereo not given) returned TRPN1 ag inactive, TAAR1 agonist inactive, TAAR1 antag inactive, TRPML3 agonist inactive, GPR7 antagonist 22, LANA-H2A inh inactive, GPR7 antag conf inactive and MCHR1 antag inactive.
Screening CCN(CC)S(=O)(=O)c1ccc(N2CCCC2)c(NC(=O)Cc2c(F)cccc2Cl)c1 returned TAAR1 agonist inactive, TAAR1 antag inactive, GPR7 antagonist 31, LANA-H2A inh inactive, GPR7 antag conf 44 and MCHR1 antag 41.
O=C(c1ccc(F)cc1)c1ccc(N2CCCCC2)cc1 was read as TAAR1 agonist inactive, TAAR1 antag inactive, GPR7 antagonist inactive and LANA-H2A inh inactive.
Screening COc1ccc(C(=O)N(C(C)C)C(C)C)c(OC)c1 returned TRPN1 ag inactive, TAAR1 agonist inactive, TAAR1 antag inactive, TRPML3 agonist inactive, GPR7 antagonist 25, LANA-H2A inh inactive, GPR7 antag conf inactive and MCHR1 antag inactive.
For O=C(O)c1ccc(NC2=C(Cl)C(=O)c3ccccc3C2=O)cc1 the results were TRPN1 ag inactive, TAAR1 agonist inactive, TAAR1 antag inactive, TRPML3 agonist inactive, GPR7 antagonist 50, LANA-H2A inh inactive, GPR7 antag conf inactive and MCHR1 antag 35.
Screening Cc1ccc(C)c(-n2c3nc(=O)[nH]c(=O)c-3cc3cc([N+](=O)[O-])ccc32)c1 returned TRPN1 ag inactive, TAAR1 agonist inactive, TAAR1 antag inactive, TRPML3 agonist inactive, GPR7 antagonist 22, LANA-H2A inh inactive, GPR7 antag conf 42 and MCHR1 antag 43.
`O=C(Nc1ccc(-n2cnnn2)cc1)C1CCCN1C(=O)NC1CCCCC1` (stereo not given) gave TRPN1 ag inactive, TAAR1 agonist inactive, TAAR1 antag inactive, TRPML3 agonist inactive, GPR7 antagonist inactive and LANA-H2A inh inactive.
For COc1cccc(C(NC(C)=O)c2nc(-c3ccncc3)cs2)c1 (stereo not given) the results were TAAR1 agonist inactive and TAAR1 antag inactive.
O=C1NC(=Nc2ccccc2)c2c1cccc2[N+](=O)[O-] was read as TRPN1 ag inactive, TAAR1 agonist inactive, TAAR1 antag inactive, TRPML3 agonist inactive, GPR7 antagonist 32, LANA-H2A inh inactive, GPR7 antag conf inactive and MCHR1 antag inactive.
Screening CC(C)NC(=O)C1(C)CCCN1Cc1ccccc1C#N (stereo not given) returned TAAR1 agonist inactive and TAAR1 antag inactive.
CC(C)Nc1nnc(SCc2cc(=O)n3ccsc3n2)s1 was read as TRPN1 ag inactive, TAAR1 agonist inactive, TAAR1 antag inactive, TRPML3 agonist inactive, GPR7 antagonist 25, LANA-H2A inh inactive, GPR7 antag conf inactive and MCHR1 antag inactive.
CC1Sc2ccc(S(=O)(=O)N3CCC(C(=O)NCCc4ccccc4)CC3)cc2NC1=O (stereo not given) was read as TAAR1 agonist inactive, TAAR1 antag inactive, GPR7 antagonist inactive and LANA-H2A inh inactive.
Cc1nn(Cc2ccc(Cl)cc2Cl)c(C)c1NC(=O)c1sc2ccccc2c1Cl was read as TRPN1 ag inactive, TAAR1 agonist inactive, TAAR1 antag inactive, TRPML3 agonist inactive, GPR7 antagonist inactive and LANA-H2A inh inactive.
For CCN(CC)C(=O)C1=C(C)N(Cc2ccc(C(C)(C)C)cc2)C(=O)C(CC(=O)NCCCN(C)C)C1 (stereo not given) the results were TAAR1 agonist inactive and TAAR1 antag inactive.
CC(=O)Nc1ccc(S(=O)(=O)N2CCc3cc4c(cc3C2)OCCCO4)cc1 was read as TAAR1 agonist inactive, TAAR1 antag inactive, GPR7 antagonist 29, LANA-H2A inh inactive, GPR7 antag conf inactive and MCHR1 antag 37.
`Fc1ccc(CNC(=S)Nc2cccc(C(F)(F)F)c2)cc1` gave TRPN1 ag inactive, TAAR1 agonist inactive, TAAR1 antag inactive, TRPML3 agonist inactive, GPR7 antagonist inactive and LANA-H2A inh inactive.

Screening results (PubChem)
